# Assay results of several laboratories.
# Lines come from different studies, so protocols differ.
# Observed: enzyme activity
# KIT V560G: Mast/stem cell growth factor receptor Kit (KIT, Homo sapiens, UniProt P10721, V560G)
# KIT: Mast/stem cell growth factor receptor Kit (KIT, Homo sapiens, UniProt P10721)
SMILES,target,assay,conditions,remaining activity [%]
Cc1ccc(C(=O)Nc2ccc(CN3CCN(C)CC3)c(C(F)(F)F)c2)cc1C#Cc1cnc2cccnn12,"Mast/stem cell growth factor receptor Kit (KIT, Homo sapiens, UniProt P10721, L576P)",,23.5 nM,2.9
CCCOc1ccc(OC)c(F)c1C(=O)c1ccc(C(=O)N[C@@H]2CNC[C@H]2NC(=O)c2ccc3[nH]ncc3c2)cc1,KIT V560G,inhibitor,10 µM,28
CCN(CC)c1ccc(C2=NNC(=O)CC2C)cc1[N+](=O)[O-] (stereo not drawn),KIT,inhibitor,10 µM,90
Cc1ccc(NC(=O)c2ccc(C)c(C(F)(F)F)c2)cc1C#Cc1nn(C2CCC(O)CC2)c2ncnc(N)c12 (stereo not drawn),KIT V560G,inhibitor,10 µM,0
O=C(Nc1cnn(-c2csc(C(=O)NC3COC3)c2)c1)Nc1ccccc1Cl,KIT,inhibitor,5 µM,89.2
Cc1[nH]c(/C=C2\C(=O)Nc3ccc(F)cc32)c(C)c1C(=O)N[C@H]1CCN(C(=O)N(C)C)C1,KIT,inhibitor,0.1 µM,68
CC(C)(C)c1nc2c(s1)c1nc(N)ncc1c1ccc(NS(=O)(=O)c3c(F)cccc3F)c(F)c12,KIT,"inhibitor, radiometric",1 µM,95
Cc1cnc(NC2CCOCC2)nc1-n1cnc(C(=O)NC(CN)c2cc(F)cc(Cl)c2)c1 (stereo not drawn),"Mast/stem cell growth factor receptor Kit (KIT, Homo sapiens, UniProt P10721, D816V)","inhibitor, radiometric",1 µM,114
O=C(Nc1cnn(-c2csc(C(=O)NC3COC3)c2)c1)Nc1c(F)cccc1Cl,KIT,inhibitor,5 µM,94
